ChEMBL document CHEMBL1155099, “Natural products in parallel synthesis: triazole libraries of nonactic acid” (2008)
The source made the active and inactive calls.

Key:
Type in all cases: functional, organism-based
[1] = tested on: Escherichia coli; experiment: Antibacterial activity against Escherichia coli at 1 mM by almar blue dye reduction assay
How it was run: (§1)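 Single-point primary screen at 1 mM using Alamar Blue dye reduction as the growth read-out.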

[2] = tested on: Cryptococcus neoformans; experiment: Antifungal activity against Cryptococcus neoformans at 1 mM by almar blue dye reduction assay; how it was run: as §1
[3] = tested on: Bacillus anthracis; experiment: Antibacterial activity against Bacillus anthracis at 1mM by almar blue dye reduction assay
[4] = tested on: Pseudomonas aeruginosa; experiment: Antibacterial activity against Pseudomonas aeruginosa at 1 mM by almar blue dye reduction assay; how it was run: as §1
[5] = tested on: Saccharomyces cerevisiae; experiment: Antifungal activity against Saccharomyces cerevisiae at 1 mM by almar blue dye reduction assay; how it was run: as §1
[6] = tested on: Bacillus cereus; experiment: Antibacterial activity against Bacillus cereus at 1 mM by almar blue dye reduction assay; how it was run: as §1
[7] = tested on: Bacillus subtilis; experiment: Antibacterial activity against Bacillus subtilis at 1 mM by almar blue dye reduction assay; how it was run: as §1
[8] = tested on: Staphylococcus aureus; experiment: Antibacterial activity against Staphylococcus aureus at 1 mM by almar blue dye reduction assay; how it was run: as §1
[9] = tested on: Candida albicans; experiment: Antifungal activity against Candida albicans at 1 mM by almar blue dye reduction assay; how it was run: as §1

Measured: Activity

CC(C)CC#Cc1cn([C@H](C)C[C@@H]2CC[C@H]([C@@H](C)C(=O)N3CCN(CC4CCCO4)CC3)O2)nn1 (stereo partly drawn)
inactive: all assays above

C[C@H](C[C@@H]1CC[C@H]([C@@H](C)C(=O)N2CCCC2)O1)n1cc(C#CCN(C)CCc2ccccc2)nn1
inactive: all assays above

C[C@H](C[C@@H]1CC[C@H]([C@@H](C)C(=O)N2CCN(CC3CCCO3)CC2)O1)n1cc(C#CCN2CCN(c3ccccc3)CC2)nn1 (stereo partly drawn)
inactive: all assays above

C[C@H](C[C@@H]1CC[C@H]([C@@H](C)C(=O)N(C)Cc2ccccc2)O1)n1cc(C#CCN(C)C)nn1
inactive: all assays above

CCN(CC)C(=O)[C@H](C)[C@H]1CC[C@@H](C[C@@H](C)n2cc(C#CCOc3ccccc3)nn2)O1
inactive: all assays above

C[C@H](C[C@@H]1CC[C@H]([C@@H](C)C(=O)N2CCN(CC3CCCO3)CC2)O1)n1cc(C#Cc2ccc(Oc3ccccc3)cc2)nn1 (stereo partly drawn)
inactive: all assays above

C[C@H](C[C@@H]1CC[C@H]([C@@H](C)C(=O)N(C)Cc2ccccc2)O1)n1cc(C#CCCCC#N)nn1
inactive: all assays above

CCOC(=O)C#Cc1cn([C@H](C)CC2CCC([C@@H](C)C(=O)N(C)Cc3ccccc3)O2)nn1 (single isomer, unassigned)
inactive: all assays above

CCOC(=O)C#Cc1cn([C@H](C)CC2CCC([C@@H](C)C(=O)NC(C)C)O2)nn1 (single isomer, unassigned)
inactive: all assays above

C[C@H](C[C@@H]1CC[C@H]([C@@H](C)C(=O)N2CCCC2)O1)n1cc(C#CCOc2cccc(-c3ccccc3)c2)nn1
inactive: all assays above

CC(C)NC(=O)[C@H](C)[C@H]1CCC(C[C@@H](C)n2cc(C#Cc3ccccc3[N+](=O)[O-])nn2)O1 (single isomer, unassigned)
inactive: all assays above

CCN(CC)C(=O)[C@H](C)[C@H]1CC[C@@H](C[C@@H](C)n2cc(C#Cc3ccccc3)nn2)O1
inactive: all assays above

COc1ccc(C#Cc2cn([C@H](C)C[C@@H]3CC[C@H]([C@@H](C)C(=O)N4CCCC4)O3)nn2)cc1
inactive: all assays above

CCN(CC)C(=O)[C@H](C)[C@H]1CC[C@@H](C[C@@H](C)n2cc(C#CCN(C)C)nn2)O1
inactive: all assays above

C[C@H](C[C@@H]1CC[C@H]([C@@H](C)C(=O)N2CCCC2)O1)n1cc(C#CCN2CCC(c3ccccc3)CC2)nn1
inactive: all assays above

CCN(CC)C(=O)[C@H](C)[C@H]1CC[C@@H](C[C@@H](C)n2cc(C#CCN3CCN(c4ccccc4)CC3)nn2)O1
inactive: all assays above

C[C@H](C[C@@H]1CC[C@H]([C@@H](C)C(=O)N2CCCC2)O1)n1cc(C#CCN2CCN(c3ccccc3)CC2)nn1
inactive: all assays above
